Reference: ChEMBL document CHEMBL1149798, “Synthesis, computational study and cytotoxic activity of new 4-hydroxycoumarin derivatives” (Eur J Med Chem, 2008)

Legend:
[1] = Cytotoxicity against human […] cells after 72 hrs by MTT assay; type: functional, cell-based
Procedure, shortened: (§1)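 Exponentially growing cells were seeded at 3.5 × 10⁵ cells/ml (adherent EJ) or 1 × 10⁵ cells/ml (suspension HL-60), grown 24 h, then exposed continuously for 72 h. Drugs came from fresh DMSO stocks diluted in medium to ≤0.5% final DMSO, with eight wells per concentration. MTT (10 mg/ml PBS stock) was added for 4 h at 37 °C, formazan dissolved in 5% HCOOH/2-propanol, and read at 580 nm. IC50 was taken from a sigmoidal non-linear fit of survival as % of untreated control.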

HL-60 = test: Cytotoxicity against human HL60 cells after 72 hrs by MTT assay; type: functional, cell-based; details: HL-60, 72 h; procedure, shortened: as §1
[2] = system: Strongylocentrotus purpuratus; test: Inhibition of Strongylocentrotus purpuratus embryos cleavage at 10 uM; type: functional

SMILES	IC50 [1]	IC50 (HL-60)	inhibition at 10 µM [2]
CCOC(=O)C(C(C)=O)C(c1ccc(O)c(O)c1)c1c(O)c2ccccc2oc1=O (stereo not drawn)	116 µM	35.1 µM	
CCOC(=O)C(C(C)=O)C(c1ccc(C(=O)O)cc1)c1c(O)c2ccccc2oc1=O (stereo not drawn)	> 200 µM	> 200 µM	
CCOC(=O)C(C(C)=O)C(c1cccc([N+](=O)[O-])c1)c1c(O)c2ccccc2oc1=O (stereo not drawn)	172 µM	90.8 µM	
CCOC(=O)C(C(C)=O)C(c1ccc([N+](=O)[O-])cc1)c1c(O)c2ccccc2oc1=O (stereo not drawn)	> 200 µM	> 200 µM	
CCOC(=O)C(C(C)=O)C(c1ccc(O)cc1)c1c(O)c2ccccc2oc1=O (stereo not drawn)	> 200 µM	> 200 µM	
O=c1oc2ccccc2c(O)c1Cc1c(O)c2ccccc2oc1=O [DICUMAROL]			50%
N[C@@H](Cc1ccc(N(CCCl)CCCl)cc1)C(=O)O [MELPHALAN]	22.1 µM	11.4 µM	
